In ChEMBL document CHEMBL4038333, “Nonacidic Farnesoid X Receptor Modulators” (J Med Chem, 2017):
In brackets after ≈: the same amount, converted by molar mass. Activity calls are given as the source filed them. No cut-off for these calls is given here.

Experiments:
[1] = Aqueous solubility of compound; assay type: physicochemical; settings: buffer
[2] = biological target: Retinoic acid receptor gamma (Homo sapiens) (UniProt P13631); experiment: Transactivation of GAL4-tagged human RARgamma isoform 1 ligand binding domain (179 to 454 residues) expressed in HEK293T cells at 1 uM after 12 to 14 hrs by dual-glo luciferase reporter gene assay; assay type: cell-based; settings: HEK-293T
How it was run: (§1)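 Run as a selectivity screen against each listed receptor (14 nuclear receptors plus TGR5), in both agonist and antagonist modes. Test concentration was 1 µM, with n = 3.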

[3] = biological target: Peroxisome proliferator-activated receptor gamma (Homo sapiens) (UniProt P37231); experiment: Transactivation of GAL4-tagged human PPARgamma ligand binding domain expressed in HEK293T cells at 1 uM after 12 to 14 hrs by dual-glo luciferase reporter gene assay; assay type: cell-based; settings: HEK-293T; how it was run: as §1
[4] = biological target: Nuclear receptor subfamily 1 group I member 3 (Homo sapiens, UniProt Q14994); experiment: Antagonist activity at GAL4-tagged human CAR isoform 6 ligand binding domain (48 to 324 residues) expressed in HEK293T cells at 1 uM after 12 to 14 hrs by dual-glo luciferase reporter gene assay; assay type: cell-based; settings: hek-293t; how it was run: as §1
[5] = biological target: Retinoic acid receptor gamma (Homo sapiens) (UniProt P13631); experiment: Antagonist activity at GAL4-tagged human RARgamma isoform 1 ligand binding domain (179 to 454 residues) expressed in HEK293T cells at 1 uM after 12 to 14 hrs by dual-glo luciferase reporter gene assay; assay type: cell-based; settings: HEK-293T; how it was run: as §1
[6] = biological target: Peroxisome proliferator-activated receptor gamma (Homo sapiens) (UniProt P37231); experiment: Antagonist activity at GAL4-tagged human PPARgamma ligand binding domain expressed in HEK293T cells at 1 uM after 12 to 14 hrs by dual-glo luciferase reporter gene assay; assay type: cell-based; settings: HEK-293T; how it was run: as §1
HeLa [7] = experiment: Selectivity ratio for human FXR expressed in human HeLa cells co-expressing BSEP over GAL4-tagged human CAR isoform 6 ligand binding domain (48 to 324 residues) expressed in HEK293T cells; assay type: cell-based
HeLa [8] = experiment: Selectivity ratio for human FXR expressed in human HeLa cells co-expressing BSEP over GAL4-tagged human PXR isoform 1 ligand binding domain (138 to 434 residues) expressed in HEK293T cells; assay type: cell-based
HeLa [9] = experiment: Selectivity ratio for human FXR expressed in human HeLa cells co-expressing BSEP over GAL4-tagged human RXRbeta isoform 1 ligand binding domain (294 to 533 residues) expressed in HEK293T cells; assay type: cell-based
HeLa [10] = experiment: Selectivity ratio for human FXR expressed in human HeLa cells co-expressing BSEP over GAL4-tagged human PPARgamma ligand binding domain expressed in HEK293T cells; assay type: cell-based
HeLa [11] = experiment: Selectivity ratio for human FXR expressed in human HeLa cells co-expressing BSEP over GAL4-tagged human PPARalpha ligand binding domain expressed in HEK293T cells; assay type: cell-based

Retinoic acid receptor gamma (Homo sapiens), sequence (P13631 whole entry, the tested form may be a part, canonical isoform): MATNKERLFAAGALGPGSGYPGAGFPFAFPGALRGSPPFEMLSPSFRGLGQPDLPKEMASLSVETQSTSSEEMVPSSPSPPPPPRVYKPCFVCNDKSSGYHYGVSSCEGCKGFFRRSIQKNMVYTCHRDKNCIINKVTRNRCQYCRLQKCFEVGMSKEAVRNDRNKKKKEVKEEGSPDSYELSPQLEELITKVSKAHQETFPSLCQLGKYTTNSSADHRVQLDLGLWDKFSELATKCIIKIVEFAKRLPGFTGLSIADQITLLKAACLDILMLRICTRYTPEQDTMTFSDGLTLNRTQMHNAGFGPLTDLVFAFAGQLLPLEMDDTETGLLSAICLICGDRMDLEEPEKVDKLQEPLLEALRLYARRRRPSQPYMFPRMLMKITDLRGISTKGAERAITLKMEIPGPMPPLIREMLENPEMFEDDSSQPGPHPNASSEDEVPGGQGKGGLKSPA
Peroxisome proliferator-activated receptor gamma (Homo sapiens), sequence (P37231 whole entry, the tested form may be a part, canonical isoform): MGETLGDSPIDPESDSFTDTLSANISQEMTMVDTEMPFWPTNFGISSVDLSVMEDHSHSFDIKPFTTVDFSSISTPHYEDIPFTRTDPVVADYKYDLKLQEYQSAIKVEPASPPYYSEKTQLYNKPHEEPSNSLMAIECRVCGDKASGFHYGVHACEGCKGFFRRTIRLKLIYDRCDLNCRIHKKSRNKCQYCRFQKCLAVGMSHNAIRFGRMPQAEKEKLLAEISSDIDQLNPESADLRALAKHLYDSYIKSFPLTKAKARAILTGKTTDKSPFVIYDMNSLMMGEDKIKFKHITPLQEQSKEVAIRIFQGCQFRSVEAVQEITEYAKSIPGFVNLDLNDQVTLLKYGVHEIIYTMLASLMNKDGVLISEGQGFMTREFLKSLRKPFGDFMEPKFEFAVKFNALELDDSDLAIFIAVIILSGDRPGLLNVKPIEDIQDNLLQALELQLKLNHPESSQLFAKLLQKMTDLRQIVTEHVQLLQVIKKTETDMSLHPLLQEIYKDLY
Nuclear receptor subfamily 1 group I member 3, sequence (Q14994 whole entry, the tested form may be a part, canonical isoform): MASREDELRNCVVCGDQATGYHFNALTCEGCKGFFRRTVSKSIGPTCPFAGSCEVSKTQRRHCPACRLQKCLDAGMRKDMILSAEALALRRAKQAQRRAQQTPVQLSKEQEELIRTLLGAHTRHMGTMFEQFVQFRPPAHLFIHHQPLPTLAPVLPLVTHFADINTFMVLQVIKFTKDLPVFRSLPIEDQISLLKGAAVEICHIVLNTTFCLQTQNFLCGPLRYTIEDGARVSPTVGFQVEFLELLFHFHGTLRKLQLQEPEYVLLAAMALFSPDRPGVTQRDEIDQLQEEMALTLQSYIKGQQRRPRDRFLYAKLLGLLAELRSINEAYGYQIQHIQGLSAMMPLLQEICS

- solubility [1]: 0.0637 µg/mL (≈ 0.16 µM)
- Activity [2]: inactive
- Activity [3]: inactive
- inhibition (INH) [4]: Not Active
- inhibition [5]: inactive
- inhibition [6]: inactive
SMILES: COc1ccc(CNc2c(-c3cc(Cl)ccn3)nc3ccc(Cl)cn23)cc1
- Selectivity ratio (HeLa [7]): 3000
- Selectivity ratio (HeLa [8]): 3000
- Selectivity ratio (HeLa [9]): 3000
- Selectivity ratio (HeLa [10]): 3000
- Selectivity ratio (HeLa [11]): 3000
